According to ChEMBL document CHEMBL1152610, “3- and 6-Substituted 2-amino-4,5,6,7-tetrahydrothieno[2,3-c]pyridines as A1 adenosine receptor allosteric modulators and antagonists” (Bioorg Med Chem, 2009):
The source made the active and inactive calls. The rule behind the calls is not given here.

Tests used:
[1] = target: T1, Adenosine receptor A1 (Homo sapiens) (UniProt P30542); assay: Allosteric modulatory activity at human adenosine A1 receptor expressed in CHOk1 cells assessed as [125I]-ABA-receptor-G protein ternary complex remaining after 10 mins of radioligand dissociation at 50 uM by dissociation kinetic binding assay; assay type: cell-based
T1 sequence (whole entry): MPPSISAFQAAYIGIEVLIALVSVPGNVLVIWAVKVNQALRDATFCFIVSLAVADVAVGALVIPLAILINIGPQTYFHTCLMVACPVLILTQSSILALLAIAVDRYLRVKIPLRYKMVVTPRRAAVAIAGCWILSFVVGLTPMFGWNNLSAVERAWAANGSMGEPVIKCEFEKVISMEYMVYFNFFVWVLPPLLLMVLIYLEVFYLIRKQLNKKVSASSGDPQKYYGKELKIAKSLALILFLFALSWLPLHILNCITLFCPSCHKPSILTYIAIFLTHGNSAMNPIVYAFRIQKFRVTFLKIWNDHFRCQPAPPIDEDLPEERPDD
How it was run: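 Membranes (10 μg) from CHO-K1 cells stably expressing human A1AR were equilibrated for 90 min at room temperature with 0.5 nM [125I]-ABA in 10 mM HEPES pH 7.2, 0.5 mM MgCl2 and 1 U/mL adenosine deaminase. Modulator (0.1–50 μM final) was added for 30 min. Dissociation was started with 100 μM orthosteric antagonist plus 25 μM GTPγS for 10 min, then samples were filtered and counted. K-score is the % specific binding remaining; EC50 comes from a variable-slope sigmoidal fit.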

[2] = target: T1, Adenosine receptor A1 (Homo sapiens); assay: Agonist activity at human adenosine A1 receptor expressed in CHOk1 cells assessed as potentiation of R-PIA-induced ERK1/2 phosphorylation at 10 uM; assay type: functional, cell-based
How it was run: (§1)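 FlpIn-CHO cells stably expressing human A1AR were seeded at 50,000/well and kept in serum-free DMEM/20 mM HEPES for at least 4 h. They were pretreated for 30 min with 1 U/mL adenosine deaminase, then for 30 min at 37 °C with compound at 3 or 10 μM.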

[3] = target: T1, Adenosine receptor A1 (Homo sapiens); assay: Agonist activity at human adenosine A1 receptor expressed in CHOk1 cells assessed as potentiation of R-PIA-induced ERK1/2 phosphorylation at 3 uM; assay type: functional, cell-based; how it was run: as §1
[4] = target: T1, Adenosine receptor A1 (Homo sapiens); assay: Agonist activity at human adenosine A1 receptor expressed in CHOk1 cells assessed as induction of ERK1/2 phosphorylation at 10 uM relative to R-PIA; assay type: functional, cell-based; how it was run: as §1
Adenosine receptor A1 [5] = target: T2, Adenosine receptor A1 (Homo sapiens, UniProt P30542); assay: Allosteric modulatory activity at human adenosine A1 receptor expressed in CHOk1 cells assessed as drug level causing half maximal allosteric effect on [125I]-ABA dissociation from receptor-G protein ternary complex by dissociation kinetic binding assay; assay type: cell-based
T2 sequence (P30542 whole entry): T1 sequence (whole entry)

Adenosine receptor A1 [6] = target: T2, Adenosine receptor A1; assay: Antagonist activity at human adenosine A1 receptor expressed in CHOk1 cells assessed as inhibition of R-PIA-induced ERK1/2 phosphorylation; assay type: functional, cell-based; conditions: read-out: pA2 (converted)
How it was run: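 Human A1AR FlpIn-CHO cells were serum-starved and pretreated for 30 min with 1 U/mL adenosine deaminase. Modulator (0.3, 1, 3, 10 or 30 μM) or none was then added for 30 min at 37 °C. Full R-PIA concentration–response curves followed, with 5 min stimulation. ERK1/2 phosphorylation was measured by AlphaScreen SureFire and normalized to the 6 min 3% FBS response.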

Row | SMILES | Activity [1] | Activity [2] | Activity [3] | Activity [4] | EC50 (Adenosine receptor A1 [5]) | Kb (Adenosine receptor A1 [6])
1 | Nc1sc2c(c1C(=O)O)CCN(Cc1ccccc1)C2 | 68.3% | inactive | inactive | inactive | 8 µM | –
2 | CCOC(=O)c1c(N)sc2c1CCN(C(=O)[C@H](CSC(c1ccccc1)(c1ccccc1)c1ccccc1)NC(=O)OC(C)(C)C)C2 | 93.2% | inactive | inactive | inactive | 7.9 µM | –
3 | CCOC(=O)c1c(N)sc2c1CCN(C(=O)[C@H](Cc1ccccc1)NC(=O)OC(C)(C)C)C2 | 82.5% | inactive | inactive | inactive | 7.2 µM | 0.372 µM
4 | Nc1sc2c(c1C(=O)c1ccc(Cl)cc1)CCN(Cc1ccccc1)C2 | 32.6% | Active | Active | – | > 20 µM | –
5 | CCOC(=O)c1c(N)sc2c1CCNC2 | 58.5% | inactive | inactive | inactive | 11.7 µM | –
6 | Nc1sc2c(c1C(=O)NNc1ccccc1)CCN(Cc1ccccc1)C2 | 55.4% | inactive | inactive | inactive | 7.8 µM | –
7 | Nc1sc2c(c1C(=O)NCc1ccccc1)CCN(Cc1ccccc1)C2 | 37.6% | inactive | inactive | inactive | 13.1 µM | –
8 | N#Cc1c(N)sc2c1CCN(Cc1ccccc1)C2 | 52% | inactive | inactive | inactive | 15.2 µM | –
9 | CCOC(=O)c1c(N)sc2c1CCN(C)C2 | 14.9% | inactive | inactive | inactive | > 20 µM | –
10 | CCOC(=O)c1c(N)sc2c1CCN(C(=O)OC(C)(C)C)C2 | 32.8% | inactive | inactive | inactive | 13.2 µM | 0.832 µM
11 | CN1CCc2c(sc(N)c2C(=O)NCc2ccccc2)C1 | 87.2% | inactive | inactive | inactive | 12 µM | –
12 | CN1CCc2c(sc(N)c2C(=O)NN)C1 | 85.7% | inactive | inactive | inactive | 4.4 µM | –
13 | CN1CCc2c(sc(N)c2C(=O)NNc2ccccc2)C1 | 83.1% | inactive | inactive | inactive | 11.5 µM | –
14 | NNC(=O)c1c(N)sc2c1CCN(Cc1ccccc1)C2 | 82.9% | inactive | inactive | inactive | 8.9 µM | –
15 | CCOC(=O)c1c(N)sc2c1CCN(Cc1ccccc1)C2 [TINORIDINE] | 44.9% | inactive | inactive | inactive | 10.3 µM | –
16 | Nc1sc2c(c1C(=O)NCc1cccc(Cl)c1)CCN(Cc1ccccc1)C2 | 36% | inactive | inactive | inactive | > 20 µM | –
17 | CN1CCc2c(sc(N)c2C#N)C1 | 14.8% | inactive | inactive | inactive | > 20 µM | –
18 | CC(C)(C)OC(=O)N1CCc2c(sc(N)c2C#N)C1 | 22.9% | inactive | inactive | inactive | > 20 µM | –
19 | CN1CCc2c(sc(N)c2C(N)=O)C1 | 19.8% | inactive | inactive | inactive | > 20 µM | –
20 | CCOC(=O)c1c(N)sc2c1CCN(C(=O)[C@@H](Cc1ccc(Cl)cc1)N(C)C(=O)OC(C)(C)C)C2 | 92.9% | inactive | inactive | inactive | 9.1 µM | 1.82 µM
21 | Nc1sc2c(c1C(=O)NCc1cccc(C(F)(F)F)c1)CCN(Cc1ccccc1)C2 | 46.9% | inactive | inactive | inactive | 15.5 µM | –
22 | CC(C)(C)OC(=O)N1CCc2c(sc(N)c2C(=O)O)C1 | 66.1% | inactive | inactive | inactive | 12.1 µM | –
23 | NC(=O)c1c(N)sc2c1CCN(Cc1ccccc1)C2 | 19.1% | inactive | inactive | inactive | > 20 µM | –
24 | CN1CCc2c(sc(N)c2C(=O)NCc2cccc(Cl)c2)C1 | 88% | inactive | inactive | inactive | 13.2 µM | –
25 | CN1CCc2c(sc(N)c2C(=O)O)C1 | 77.1% | inactive | inactive | inactive | 11.6 µM | –
